≈ marks a conversion by molar mass, not a printed value. Calls of active or inactive are those of the source.

In assay [1] the test system is Staphylococcus aureus. Nature of the assay: Induction of membrane depolarization in heterogeneous vancomycin-intermediate resistant Staphylococcus aureus ATCC 700698 at 16 ug/mL using DiSC3(5) dye by fluorimetric assay. It counts as functional, organism-based.
Assay [2] has as its system Staphylococcus aureus. Nature of the assay: Increase in membrane permeability in heterogeneous vancomycin-intermediate resistant Staphylococcus aureus ATCC 700698 at 16 ug/mL using SYTO9 staining by fluorimetric assay. It counts as functional, organism-based.
The test system of assay [3] is Staphylococcus aureus. Nature of the assay: Bactericidal activity against heterogeneous vancomycin-intermediate resistant Staphylococcus aureus ATCC 700698 at 16 ug/ml within 30 mins. It counts as functional, organism-based. The method, boiled down:
(§1)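 Short-duration time-kill of hVISA ATCC 700698 under conditions similar to the membrane assays, without polysorbate-80, with drug at 4, 8 or 16 μg/ml; viable counts as change in log CFU from time zero over 30 min. Bactericidal defined as ≥3 log CFU decrease; detection limit 200 CFU; three independent experiments.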

Assay [4] deals with Staphylococcus aureus. Nature of the assay: Antimicrobial activity against heterogeneous vancomycin-intermediate resistant Staphylococcus aureus ATCC 700698. It counts as functional.
Assay [5] has as its system Staphylococcus aureus. Nature of the assay: Bactericidal activity against heterogeneous vancomycin-intermediate resistant Staphylococcus aureus ATCC 700698 assessed as reduction in bacterial count at 16 ug/ml within 30 mins. It counts as functional. The method, boiled down:
as §1

For assay [6], the system named is Staphylococcus aureus. Nature of the assay: Antimicrobial activity against heterogeneous vancomycin-intermediate resistant Staphylococcus aureus. It counts as functional.
For assay [7], the system named is Staphylococcus aureus. Nature of the assay: Bactericidal activity against heterogeneous vancomycin-intermediate resistant Staphylococcus aureus ATCC 700698 assessed as reduction in bacterial count at 4 ug/ml within 30 mins. It counts as functional. The essentials: as §1
Assay [8] concerns Staphylococcus aureus. Nature of the assay: Induction of membrane depolarization in heterogeneous vancomycin-intermediate resistant Staphylococcus aureus ATCC 700698 using DiSC3(5) dye by fluorimetric assay. It counts as functional, organism-based.
The test system of assay [9] is Staphylococcus aureus. Nature of the assay: Bactericidal activity against heterogeneous vancomycin-intermediate resistant Staphylococcus aureus ATCC 700698 assessed as reduction in bacterial count at 8 ug/ml within 30 mins. It counts as functional. The essentials:
as §1

The test system of assay [10] is Enterococcus. Nature of the assay: Antimicrobial activity against vancomycin-resistant Enterococcus. It counts as functional.
Assay [11] has as its system Staphylococcus aureus. Nature of the assay: Increase in membrane permeability in heterogeneous vancomycin-intermediate resistant Staphylococcus aureus ATCC 700698 using SYTO9 staining by fluorimetric assay. It counts as functional, organism-based.
For assay [12], the system named is Staphylococcus aureus. Nature of the assay: Antimicrobial activity against vancomycin-intermediate resistant Staphylococcus aureus. It counts as functional.
The test system of assay [13] is Staphylococcus aureus. Nature of the assay: Antimicrobial activity against vancomycin-resistant Staphylococcus aureus. It counts as functional.

Turning to `CN[C@H](CC(C)C)C(=O)N[C@H]1C(=O)N[C@@H](CC(N)=O)C(=O)N[C@H]2C(=O)N[C@H]3C(=O)N[C@H](C(=O)N[C@H](C(=O)O)c4cc(O)cc(O)c4-c4cc3ccc4O)[C@H](O[C@H]3C[C@](C)(N)[C@@H](O)[C@H](C)O3)c3ccc(c(Cl)c3)Oc3cc2cc(c3O[C@@H]2O[C@H](CO)[C@@H](O)[C@H](O)[C@H]2O[C@H]2C[C@](C)(N)[C@@H](O)[C@H](C)O2)Oc2ccc(cc2Cl)[C@H]1O` [CHLOROEREMOMYCIN], the outcome in assay [1], in assay [2] and in assay [3] was inactive. The same compound had a minimal inhibitory concentration (MIC) in assay [4] of 1 µg/mL (≈ 0.628 µM).

As for `CN[C@H](CC(C)C)C(=O)N[C@H]1C(=O)N[C@@H](CC(N)=O)C(=O)N[C@H]2C(=O)N[C@H]3C(=O)N[C@H](C(=O)N[C@H](C(=O)O)c4cc(O)cc(O)c4-c4cc3ccc4O)[C@H](O[C@H]3C[C@](C)(N)[C@@H](O)[C@H](C)O3)c3ccc(c(Cl)c3)Oc3cc2cc(c3O[C@@H]2O[C@H](CO)[C@@H](O)[C@H](O)[C@H]2O[C@H]2C[C@](C)(NCc3ccc(-c4ccc(Cl)cc4)cc3)[C@@H](O)[C@H](C)O2)Oc2ccc(cc2Cl)[C@H]1O` [ORITAVANCIN], the log10cfu entry in [5], in [7] and in assay [9] was “>=3” each time. Moreover, the MIC came to 0.25 µg/mL (≈ 0.139 µM) in assay [6]; 0.25 µg/mL (≈ 0.139 µM) in assay [10]; 0.25 µg/mL (≈ 0.139 µM) in assay [12]; 0.25 µg/mL (≈ 0.139 µM) in assay [13]; 1 µg/mL (≈ 0.558 µM) in assay [4]. In addition, the Activity result in [8] and in assay [11] was “Dose-dependent effect” each time.

As for `CN[C@H](CC(C)C)C(=O)N[C@H]1C(=O)N[C@@H](CC(N)=O)C(=O)N[C@H]2C(=O)N[C@H]3C(=O)N[C@H](C(=O)N[C@H](C(=O)O)c4cc(O)cc(O)c4-c4cc3ccc4O)[C@H](O)c3ccc(c(Cl)c3)Oc3cc2cc(c3O[C@@H]2O[C@H](CO)[C@@H](O)[C@H](O)[C@H]2O[C@H]2C[C@](C)(N)[C@H](O)[C@H](C)O2)Oc2ccc(cc2Cl)[C@H]1O`, the result in assay [1], in assay [2] and in [3] was inactive.

The values are drawn from ChEMBL document CHEMBL1687810, “Oritavancin disrupts membrane integrity of Staphylococcus aureus and vancomycin-resistant enterococci to effect rapid bacterial killing” (2010).
